# MrgX1 agonist = agonists of human MrgX1 receptor; Q96LB2; MrgX1-HEK293 cells, Fluo-4 calcium fluorescence, agonist mode; stronger effect = higher value; B-score at 10 µM; 310,000 compounds, 0.44% hits; AID 588627;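 active means calcium response B-score plate-corrected fluorescence ratio at least 3 library SD, with starting fluorescence B-score inside 5 SD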
# Target sequence (Q96LB2 whole entry, looked up): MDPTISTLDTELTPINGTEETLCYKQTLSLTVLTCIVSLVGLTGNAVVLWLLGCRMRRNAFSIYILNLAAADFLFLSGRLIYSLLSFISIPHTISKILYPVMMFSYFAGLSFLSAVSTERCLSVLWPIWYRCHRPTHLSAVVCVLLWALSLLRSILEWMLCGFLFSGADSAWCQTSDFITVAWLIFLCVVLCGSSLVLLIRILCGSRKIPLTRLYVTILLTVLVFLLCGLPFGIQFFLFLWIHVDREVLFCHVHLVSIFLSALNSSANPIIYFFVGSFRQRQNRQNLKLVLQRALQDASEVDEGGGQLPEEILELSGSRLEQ
#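 System: HEK293 cells stably expressing human MrgX1 receptor; Dosing: test compound in the initial addition of three; Schedule: overnight plating, then 30 min 37 °C plus 30 min room-temperature dye loading; Detection: kinetic calcium dye fluorescence, Fluo-4 NW; Controls: per-plate positive and negative controls for Z′ factor.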
# MrgX1 allo act = human MrgX1 positive allosteric modulation, primary screen; Q96LB2; MrgX1-HEK293, Fluo-4 calcium flux, FDSS; stronger effect = higher value; B-score at 10 µM; 310,000 compounds, 0.63% hits; AID 588675;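 active means plate-corrected calcium response at least 3 library SD above typical, normal starting fluorescence, not activating the receptor alone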;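 further: compound read alongside a low EC10 to EC30 dose of BAM8-22 agonist; peak minus trough fluorescence over baseline measured at the second addition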
# RGS4 pot = RGS4 potentiation or activation; AID 463111; B-score at 10 µM; HEK293 M3R/inducible RGS4, carbachol calcium flux Fluo4; stronger effect = lower value; 310,000 compounds, 0.92% hits;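 active means B-score of the integrated calcium signal more than 4 SD below the library mean, with starting fluorescence not abnormally high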;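 further: negative B-score means reduced calcium response which marks RGS4 activation or potentiation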
#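 Assay system: Inducible-RGS4 HEK293 cells carrying M3 receptor | Schedule: Compound preincubation 20 min at room temperature before agonist | Signal: Kinetic calcium fluorescence imaging with Fluo4-AM dye, 2 µM | Read-out basis: B score from integrated fluorescence ratio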
# MrgX1 antag = blocks BAM8-22 activation of human MrgX1 receptor; Q96LB2; MRGX1-HEK293 calcium flux, Fluo-4, BAM8-22 antagonism; stronger effect = lower value; B-score at 10 µM; 310,000 compounds, 1.3% hits; AID 588676;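 active means calcium-response B-score plate-corrected more than 3 library SD below zero, starting fluorescence within 5 deviations, no agonist response on first addition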;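 further: peak minus trough fluorescence over baseline after final BAM8-22 challenge near maximal dose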
# RGS4 inh = human RGS4 inhibition; AID 463165; HEK293 M3R/RGS4 inducible, Fluo-4 calcium flux; stronger effect = higher value; triggered by carbachol at its EC20; P49798; B-score at 10 µM; 310,000 compounds, 0.45% hits;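 active means B-score, a plate-corrected calcium signal, over three deviations above library mean, with baseline fluorescence within five deviations of library mean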;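 further: RGS4 expression induced by doxycycline in cells with stable M3 receptor; B-score is computed from the integrated fluorescence ratio over baseline after carbachol; higher B-score means a larger calcium signal and so more RGS4 inhibition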
# Target sequence (P49798 whole entry, looked up): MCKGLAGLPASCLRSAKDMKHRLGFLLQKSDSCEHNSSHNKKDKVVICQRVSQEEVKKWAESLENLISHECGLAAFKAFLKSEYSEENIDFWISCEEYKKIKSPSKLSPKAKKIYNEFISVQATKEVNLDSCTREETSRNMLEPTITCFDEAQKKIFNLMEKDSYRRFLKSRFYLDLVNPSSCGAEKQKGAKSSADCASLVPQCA
# MrgX1 ag confirm = confirmation of human MrgX1 receptor agonists; MrgX1-HEK293, Fluo-4 calcium fluorescence, FDSS; activation, % at 10 µM; 600 compounds, 78% hits; shares compounds with MrgX1 agonist;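 active means calcium signal rise, corrected for plate position, at least 3 library SD high, with starting brightness within 5 such deviations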
# HEK293 Ca flux = counter-screen for MrgX1 antagonists: effect in parental HEK293 cells; shares compounds with MrgX1 antag; Fluo-4 calcium fluorescence, FDSS; fluorescence ratio F(max-min)/F0 at 10 µM; 4,000 compounds, 2% hits;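 active means duplicate-averaged calcium fluorescence ratio at least three times the standard deviation of buffer wells, a nonspecific response in parental cells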
# HEK293 Ca counter = activity in parental HEK293 cells without MrgX1. fluorescence ratio F(max-min)/F0 at 10 µM. shares compounds with MrgX1 antag. 4,000 compounds, 0.4% hits. parental HEK293 calcium flux, Fluo-4 fluorescence ratio; stronger effect = higher value;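 active means calcium fluorescence ratio, averaged over duplicates, at least 3 SD of the buffer-well ratio, meaning a nonspecific response in receptor-free cells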;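 further: untransfected parental HEK293 lacking MrgX1 used as counterscreen for MrgX1 allosteric activators; fluorescence change taken during the second addition on a kinetic imager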
# HEK293 Ca cntr2 = activity in parental HEK293 cells lacking MrgX1 receptor; shares compounds with MrgX1 antag; Fluo-4 calcium fluorescence (FDSS); stronger effect = higher value; fluorescence ratio F(max-min)/F0 at 10 µM; 4,000 compounds, 8.7% hits; AID 624115;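 active means calcium fluorescence ratio at least three times the spread of buffer wells, meaning a non-specific response in parental cells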
# * = called active by the depositor; i = inactive; · = no result shown. Compounds with a hit are over-represented: about 3.5% of the library has one in this group of screens.
SMILES,MrgX1 agonist,MrgX1 allo act,RGS4 pot,MrgX1 antag,RGS4 inh,MrgX1 ag confirm,HEK293 Ca flux,HEK293 Ca counter,HEK293 Ca cntr2
O=C(NC1CCCCC1)c1cc(-c2cccc(Cl)c2)on1,i,i,i,i,i,·,·,·,·
COc1ccc(C(=O)NC(=S)NNC(=O)[C@H]2C[C@@H]2c2ccccc2)cc1OC,67*,i,i,i,i,378%*,i,i,72*
CC(C)Cc1csc(NC(=O)c2ccc(Br)cc2)c1C(=O)O,45*,i,i,i,i,i,i,i,i
N=C(N)CCCOc1ccccc1-c1ccccc1,28*,i,i,i,i,81%*,i,i,i
Cc1cc(N2C(=O)NC(=O)CC2C)c(C)cc1C(C)C (stereo not given),i,i,i,i,i,·,·,·,·
COC(=O)c1cc(CSC(=N)N)ccc1OCCC(C)C,37*,i,i,i,i,200%*,i,i,i
OCCn1nc(-c2ccccc2)cc1-c1ccccc1,32*,i,i,i,i,i,i,i,i
O=c1[nH]cnc2c1N=C(c1cccc([N+](=O)[O-])c1)CC(c1ccccc1)N2 (stereo not given),i,i,i,i,i,·,·,·,·
O=C(Cc1ccc(F)cc1)Nc1nnc(SCC(=O)N2CCCCC2)s1,i,i,i,i,i,·,·,·,·
CCOC(=O)c1[nH]c2ccc(F)cc2c1N=C(C)N(CC)CC,50*,i,i,i,i,116%*,i,i,i
O=C(COC(=O)[C@H](Cc1ccccc1)NC(=O)c1cccs1)NC1CCCCC1,30*,i,i,i,i,195%*,i,i,46*
COc1cccc(Nc2nc3ccccc3n3nnnc23)c1,31*,i,i,i,i,125%*,i,i,i
Cc1onc(-c2ccccc2)c1C(=O)NNC(=S)NC(=O)c1ccc2c(c1)OCO2,77*,i,i,i,i,412%*,i,i,104*
CN(C)CCCNc1ncnc2oc(-c3ccccc3)c(-c3ccccc3)c12,i,i,i,i,i,·,·,·,·
C/C(=N\NC(=O)C(=O)Nc1cccc(Cl)c1C)c1ccncc1,i,i,i,i,i,·,·,·,·
O=C(c1ccc(Cl)cc1)N1CCCOC1,50*,i,i,i,i,i,i,i,i
Cc1ccccc1C(=O)NNC(=S)NC(=O)c1ccc(Cl)cc1Cl,172*,i,-10*,i,i,776%*,i,i,154*
COc1ccccc1C(=O)N(CCC1CCCN1C)c1nc2ccccc2s1 (stereo not given),i,i,i,i,i,·,·,·,·
Cc1cccc(C)c1NC(=O)CN1CCc2ccccc2C1,i,i,i,i,i,·,·,·,·
Cc1nc(NC(=O)CSc2nnc(C3CC3)n2C)sc1C,i,i,i,i,i,·,·,·,·
NC1=NC2=C(CCCC2)C2(CCCCC2)S1,32*,i,i,i,i,160%*,i,i,i
Cc1c2ccccc2nc2c(F)c(NCCO)c(F)c(F)c12,30*,i,i,i,i,i,0.12*,i,i
O=C(Nc1nnc(-c2ccccc2Cl)o1)c1nc2ccccc2s1,103*,i,i,i,i,433%*,i,i,84*
Cc1ccc(-c2[nH]c(-c3ccccc3)nc2SCC(=O)NCC2CCCO2)cc1 (stereo not given),34*,i,i,i,i,239%*,i,i,49*
C=CCSC(=S)NC1CCS(=O)(=O)C1 (stereo not given),31*,i,i,i,i,i,i,i,i
SMILES,MrgX1 agonist,MrgX1 allo act,RGS4 pot,MrgX1 antag,RGS4 inh,MrgX1 ag confirm,HEK293 Ca flux,HEK293 Ca counter,HEK293 Ca cntr2
O=C(O)Cc1cn(Cc2cccc(Cl)c2)c2ccccc12,i,i,i,i,i,·,·,·,·
Cc1ccc(-c2n[nH]c(=O)c3ccccc23)cc1S(=O)(=O)Nc1ccccc1,30*,i,i,i,i,206%*,i,i,45*
Cc1ccc(CNc2ccc3c(c2)ncn3C(C)C)cc1,33*,i,i,i,i,352%*,i,i,80*
CCn1c(=O)c(C(=O)CN2CCN(S(=O)(=O)c3ccccc3)CC2)c(N)n(Cc2ccccc2)c1=O,27*,i,i,i,i,188%*,i,i,i
CCN(CC)CCCOc1ccc(Cl)c(Cl)c1,107*,i,i,i,i,i,i,i,i
CC1(C(=O)NC(=S)NNC(=O)c2ccncc2)CCCCC1,87*,i,i,i,i,489%*,i,i,101*
CCCOc1ccc(-c2c(C(=O)N/N=C(\C)c3ccncc3)nnn2-c2nonc2N)cc1,i,i,i,i,i,·,·,·,·
Cc1ccc(NC(=O)c2ccc(NS(=O)(=O)c3cccc4cccnc34)cc2)cc1,i,i,i,i,i,·,·,·,·
O=S(=O)(Nc1ccc(F)cc1)N1CCOCC1,i,i,i,i,i,·,·,·,·
CCS(=O)(=O)c1nnnn1-c1ccccc1S(C)(=O)=O,27*,i,i,i,i,105%*,i,i,i
Cc1cc(Nc2cc(Cl)cc(Cl)c2)nc(N)n1,40*,i,i,i,i,243%*,i,i,i
COc1cccc(CN2CC(C(=O)NCCn3ccc(C)n3)CCC2=O)c1 (stereo not given),i,i,i,i,i,·,·,·,·
CC(SCC(=O)NC12CC3CC(CC(C3)C1)C2)C(=O)O (stereo not given),i,i,i,i,i,·,·,·,·
COc1cccc2cc(C(N)=O)/c(=N/NC(=O)COc3ccc(Cl)cc3)oc12,i,i,i,i,i,·,·,·,·
COc1ccc(C2(C(=O)NCc3ccccc3Cl)CCOCC2)cc1OC,i,i,i,i,i,·,·,·,·

# Bioassay records deposited in PubChem by Johns Hopkins Ion Channel Center.
